Data as given in PMC6593619 (Clinical Pharmacology and Therapeutics, 2019).
Where two headings read alike, the source gives them in different places.

Tests used:
[1] = format: in vivo, human; conditions: for Relative difference in Cmax C vs. A (95% CI): esomeprazole 3 hours prior vs regorafenib alone; for Relative difference in Cmax B vs. A (95% CI): esomeprazole concomitant vs regorafenib alone; for Cmax (geomean (CV)) / Tmax: plasma; for Cmax (geomean (CV)): CV in %; for Tmax: human, oral, Tmax (median (IQR))
Summary of the method: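 mCRC or GIST patients: regorafenib 120 or 160 mg daily, 14-day loading, 5 days alone or with esomeprazole 40 mg daily (concomitant or 3 h prior); sequence A-B-C or C-B-A. Plasma predose to 24 h on days 21, 49, 77; UPLC-MS/MS. Log Cmax: mixed model (treatment, sequence, phase fixed; subject random), geometric-mean ratio, Bonferroni 97.5% CI. Tmax: Wilcoxon signed rank.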

[2] = cited from earlier work
[3] = mCRC, unselected group, third or fourth line; cited from earlier work
Toxicity = format: in vivo, human; conditions: whole study period
Summary of the method: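 Incidence of toxicity tallied per phase in patients on regorafenib 120 or 160 mg daily, alone or with esomeprazole 40 mg daily; only toxicity new or worsened relative to baseline counted.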

[4] = compared with other TKIs, despite solid dispersion formulation; cited from earlier work
[5] = after oral administration; cited from earlier work
[6] = erlotinib combined with omeprazole; cited from earlier work
[7] = phase A: regorafenib alone, 120 mg at steady state
[8] = phase A: regorafenib alone, 120 mg once daily at steady state
[9] = phase B: regorafenib + esomeprazole 40 mg concomitant
[10] = phase B: regorafenib + esomeprazole concomitant
[11] = phase C: regorafenib + esomeprazole 40 mg 3 hours prior
[12] = phase C: regorafenib + esomeprazole 3 hours prior

Row | Structure (SMILES) | Relative difference in Cmax C vs. A (95% CI) [1] | Relative difference in Cmax B vs. A (95% CI) [1] | Tmax (median (IQR)) [1, 7] | Cmax (geomean (CV)) [1, 8] | Cmax (geomean (CV)) [1, 9] | Tmax (median (IQR)) [1, 10] | Cmax (geomean (CV)) [1, 11] | Tmax (median (IQR)) [1, 12] | other results
1 | CNC(=O)c1cc(Oc2ccc(NC(=O)Nc3ccc(Cl)c(C(F)(F)F)c3)c(F)c2)cc[n+]1[O-] [M‐2] | −9.3% (−38.1 to 32.9%) | −11.0% (−38.7 to 29.1%) | 3.3 (2.0–6.0) hours | 2.9 (72.0) μg/mL | 2.6 (60.9) μg/mL | 2.6 (2.1–3.5) hours | 2.6 (44.2) μg/mL | 3.5 (2.5–6.0) hours | –
2 | NC(=O)c1cc(Oc2ccc(NC(=O)Nc3ccc(Cl)c(C(F)(F)F)c3)c(F)c2)cc[n+]1[O-] [M‐5] | −9.1% (−43.2 to 45.5%) | −10.4% (−34.6 to 22.8%) | 2.6 (1.5–4.0) hours | 1.6 (118.8) μg/mL | 1.4 (132.4) μg/mL | 2.3 (1.5–8.0) hours | 1.4 (107.6) μg/mL | 3.5 (2.5–6.0) hours | –
3 | CNC(=O)c1cc(Oc2ccc(NC(=O)Nc3ccc(Cl)c(C(F)(F)F)c3)c(F)c2)ccn1 [Regorafenib, 4‐[4‐({[4‐chloro‐3‐(trifluoromethyl)phenyl]carbamoyl}amino)‐3‐fluorophenoxy]‐N‐methylpyridine‐2‐carboxamide] | −12.1% (−32.0 to 13.8%) | −16.5% (−34.9 to 7.0%) | – | – | – | – | – | – | Pharmacokinetic interaction with esomeprazole ([1]; esomeprazole concomitant or 3 hours prior): did not reveal a significant pharmacokinetic interaction; Tmax ([1]; 120 mg, phase A: regorafenib alone, 120 mg at steady state): 2.5 h; Tmax [1, 10]: 2.5 h; Tmax [1, 12]: 3 h; Basic predicted pKa [2]: around 2; Median overall survival increase compared with placebo [3]: 1.4 months; Incidence of anorexia ≥ grade 3 (Toxicity): 14%; Incidence of hand/foot skin reaction ≥ grade 3 (Toxicity): 14%; Incidence of hypertension ≥ grade 3 (Toxicity): 64%; Incidence of anorexia (Toxicity; all grades): 71%; Incidence of fatigue (Toxicity; all grades): 71%; Incidence of hand/foot skin reaction (Toxicity; all grades): 64%; Incidence of hypertension (Toxicity; all grades): 71%; Incidence of stomatitis (Toxicity; all grades): 57%; Incidence of hoarseness (Toxicity; all grades, 14 patients): 79%; Solubility [4]: low solubility; Time of maximum concentration (Tmax) [5]: 3 to 4 h
4 | C#Cc1cccc(Nc2ncnc3cc(OCCOC)c(OCCOC)cc23)c1 [erlotinib] | – | – | – | – | – | – | – | – | Decrease in systemic exposure [6]: 46%
